Data on 33 molecules can be found in ChEMBL document CHEMBL1148734, “Structure-activity relationships of phenyl-furanyl-rhodanines as inhibitors of RNA polymerase with antibacterial activity on biofilms” (J Med Chem, 2007).

Data set [1] relates to Staphylococcus epidermidis. Nature of the data set: Antibacterial activity against Staphylococcus epidermidis CIP 105777. Format: functional.
Data set [2] has as its system Escherichia coli. Nature of the data set: Antibacterial activity against Escherichia coli tolC CGSC 5633. Format: functional.
The subject of data set [3] is Escherichia coli. In words: Inhibition of RNA polymerase sigma-70 transcription in Escherichia coli at 10 uM. Format: functional.
Another data set deals with CHO. In words: Cytotoxicity against CHO cells. Format: cell-based, Cricetulus griseus. Particulars: chinese hamster. An outline of the steps:
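CHO cells grown in RPMI with 5% fetal calf serum, then exposed to compounds 24 h at 37 °C without serum. MTT added at 300 µg/mL final, 3 h at 37 °C dark; acidified isopropanol added, 1 h at room temperature; OD at 595 nm.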

For another data set, the system named is Staphylococcus aureus. In words: Antibacterial activity against multidrug resistant Staphylococcus aureus 49589. Type of data set: functional. The procedure, abridged:
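Broth microdilution MIC following CLSI. Compounds were predissolved in DMSO and tested as serial 2-fold dilutions at final 100 to 0.4 µg/mL. Inoculum was 5 × 10⁵ CFU/mL, and plates were read after 18 h at 37 °C.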

Values after ≈ are worked out from the molar mass of the structure shown. Active and inactive are the calls of the source.

Regarding `C=CCN1C(=O)/C(=C/c2ccc(-c3ccc4c(c3)C(=O)OC4)o2)SC1=S`, the MIC (in data set [1]; in the data set on Escherichia coli [2]) was not below 100 µg/mL each time. For the same molecule, 10 µM produced 5% inhibition with Escherichia coli [3]. For the same molecule, the Activity with CHO stood at 50 µg/mL.
In the case of GENTAMICIN, the outcome in the data set with Staphylococcus aureus was inactive.
The same measure, in the same setting: next, `CO[C@H]1/C=C/O[C@@]2(C)Oc3c(C)c(O)c4c(O)c(c(/C=N/N5CCN(C)CC5)c(O)c4c3C2=O)NC(=O)/C(C)=C\C=C\[C@H](C)[C@H](O)[C@@H](C)[C@@H](O)[C@@H](C)[C@H](OC(C)=O)[C@@H]1C`: “inactive”.
As to `CC(=O)O[C@H]1C[C@@]2(C)[C@@H](C[C@@H](O)[C@H]3[C@@]4(C)CC[C@@H](O)[C@@H](C)[C@@H]4CC[C@@]32C)/C1=C(\CCC=C(C)C)C(=O)O`, the outcome with Staphylococcus aureus was Active.
As to `C#CCN1C(=O)S/C(=C\c2ccc(-c3ccc(C(=O)O)cc3)o2)C1=O`, the MIC (in data set [1]; against Escherichia coli [2]) was more than 100 µg/mL each time. Further, at 10 µM the inhibition in the data set on Escherichia coli [3] was 100%. Moreover, the Activity entry in the data set on CHO is listed as “>= 100 ug ml-1”.
As for `C=CCN1C(=O)/C(=C/c2ccc(-c3cccc(N)c3)o2)SC1=S`, the minimum inhibitory concentration (MIC) (in data set [1]; in the data set with Escherichia coli [2]) was not below 100 µg/mL each time. For the same molecule, testing at 10 µM with Escherichia coli [3] gave an inhibition of 11%. The Activity entry in the data set on CHO is listed as “>= 100 ug ml-1”.
As for `CC1COc2c(N3CCN(C)CC3)c(F)cc3c(=O)c(C(=O)O)cn1c23` (centres undefined), the outcome with Staphylococcus aureus was inactive.
The same measure, in the same setting: next, `CN[C@H](CC(C)C)C(=O)N[C@H]1C(=O)N[C@@H](CC(N)=O)C(=O)N[C@H]2C(=O)N[C@H]3C(=O)N[C@H](C(=O)N[C@H](C(=O)O)c4cc(O)cc(O)c4-c4cc3ccc4O)[C@H](O)c3ccc(c(Cl)c3)Oc3cc2cc(c3O[C@@H]2O[C@H](CO)[C@@H](O)[C@H](O)[C@H]2O[C@H]2C[C@](C)(N)[C@H](O)[C@H](C)O2)Oc2ccc(cc2Cl)[C@H]1O`: “Active”; `CN(C)[C@@H]1C(O)=C(C(N)=O)C(=O)[C@@]2(O)C(O)=C3C(=O)c4c(O)cccc4[C@@](C)(O)[C@H]3C[C@@H]12`: “inactive”.
`CN1C(=O)/C(=C/c2ccc(-c3cccc(C(=O)O)c3)o2)SC1=S`: the MIC (in data set [1]; with Escherichia coli [2]) was more than 100 µg/mL throughout. 10 µM produced 89% inhibition with Escherichia coli [3]. Moreover, in the data set with CHO, the Activity result is reported as “>= 100 ug ml-1”.
With `CC(=O)/N=C1\NC(=O)/C(=C/c2ccc(-c3ccc(C(=O)O)cc3)o2)S1`, the MIC (in data set [1]; against Escherichia coli [2]) was not below 100 µg/mL each time. For the same molecule, in the data set on Escherichia coli [3], the inhibition – broadly, the relative decrease from the control value, in per cent – at 10 µM was found to be 98%. Besides, in the data set on CHO, the Activity result is “>= 100 ug ml-1”.
For the molecule `C=CCN1C(=O)S/C(=C\c2ccc(-c3ccc(C(=O)O)cc3)o2)C1=O`, the MIC (in data set [1]; against Escherichia coli [2]) was not below 100 µg/mL throughout. In addition, the inhibition at 10 µM with Escherichia coli [3] was determined as 75%. Also, the Activity result in the data set with CHO is on record as “>= 100 ug ml-1”.
Take `O=C1NC(=S)S/C1=C\c1ccc(-c2ccc(C(=O)O)cc2)o1`: the MIC (in data set [1]; with Escherichia coli [2]) was not below 100 µg/mL throughout. For the same molecule, the inhibition at 10 µM with Escherichia coli [3] worked out at 82%. For the same molecule, the Activity result in the data set on CHO is reported as “>= 100 ug ml-1”.
For the molecule `C=CCN1C(=O)/C(=C/c2ccc(-c3ccc(S(=O)(=O)O)cc3)o2)SC1=S`, the MIC (in data set [1]; against Escherichia coli [2]) was not below 100 µg/mL each time. This molecule registered an inhibition at 10 µM in the data set with Escherichia coli [3] of 9%. The Activity entry with CHO is “>= 100 ug ml-1”.
Take `C=CCN1C(=O)/C(=C/c2ccc(Cc3ccc(C(=O)O)cc3)o2)SC1=S`: the minimum inhibitory concentration (MIC) (in data set [1]; against Escherichia coli [2]) was not below 100 µg/mL throughout. The molecule also had an inhibition at 10 µM with Escherichia coli [3] of 63%. The Activity result in the data set on CHO is recorded as “>= 100 ug ml-1”.
Regarding `O=C(O)CN1C(=O)/C(=C/c2ccc(-c3cccc(C(=O)O)c3)o2)SC1=S`, the MIC (in data set [1]; with Escherichia coli [2]) was not below 100 µg/mL throughout. The inhibition at 10 µM in the data set on Escherichia coli [3] turned out to be 17%. Also, the Activity result in the data set on CHO is reported as “>= 100 ug ml-1”.
`NC[C@H]1O[C@H](O[C@H]2[C@H](O)[C@@H](O[C@H]3O[C@H](CO)[C@@H](O)[C@H](N)[C@H]3O)[C@H](N)C[C@@H]2N)[C@H](N)C[C@@H]1O`: the outcome in the data set with Staphylococcus aureus was inactive.
Same read-out and setting: for `NCC[C@H](O)C(=O)N[C@@H]1C[C@H](N)[C@@H](O[C@H]2O[C@H](CN)[C@@H](O)[C@H](O)[C@H]2O)[C@H](O)[C@H]1O[C@H]1O[C@H](CO)[C@@H](O)[C@H](N)[C@H]1O` the value was “inactive”.
For the molecule `O=C(O)c1ccc(-c2ccc(/C=C3\Sc4ccccc4C3=O)o2)cc1`, the MIC (in data set [1]; with Escherichia coli [2]) was more than 100 µg/mL in each case. The molecule also displayed an inhibition at 10 µM in the data set with Escherichia coli [3] of 30%. Also, the Activity result in the data set on CHO is “>= 100 ug ml-1”.
On to `C[C@@H]1O[C@@H]1P(=O)(O)O`, for which the result in the data set with Staphylococcus aureus was Active.
Regarding `C=CCN1C(=O)/C(=C/c2ccc(-c3ccc([N+](=O)[O-])cc3)o2)SC1=S`, the MIC (in data set [1]; against Escherichia coli [2]) was not below 100 µg/mL throughout. Besides, testing at 10 µM in the data set with Escherichia coli [3] gave an inhibition of 3%. Further, the Activity result in the data set with CHO is on record as “>= 100 ug ml-1”.
As for `C=CCN1C(=O)/C(=C/c2ccc(-c3cccc(Cl)c3)o2)SC1=S`, the MIC (as a rule, the smallest concentration in the dilution series that meets the test's criterion for growth inhibition) in data set [1] was not below 100 µg/mL; in the data set on Escherichia coli [2], 12.5 µg/mL (≈ 34.5 µM). Also, the inhibition at 10 µM with Escherichia coli [3] turned out to be 76%. In addition, the Activity result with CHO is recorded as “>= 100 ug ml-1”.
The matching figures for `COCCN1C(=O)N/C(=C\c2ccc(-c3cccc(C(=O)O)c3)o2)C1=O`: not below 100 µg/mL, not below 100 µg/mL, 85% and “>= 100 ug ml-1”.
On to `C=CCN1C(=O)/C(=C/c2ccc(-c3ccccc3C(=O)O)o2)SC1=S`, for which the MIC (in data set [1]; with Escherichia coli [2]) was not below 100 µg/mL in each case. Besides, in the data set on Escherichia coli [3], 10 µM produced 72% inhibition. In the data set on CHO, the Activity result is recorded as “>= 100 ug ml-1”.
For the molecule `O=C1NC(=O)/C(=C/c2ccc(-c3ccc(C(=O)O)cc3)o2)N1`, the MIC (in data set [1]; in the data set with Escherichia coli [2]) was not below 100 µg/mL in each case. 10 µM produced 55% inhibition in the data set with Escherichia coli [3]. Besides, the Activity result with CHO is “>= 100 ug ml-1”.
`CC1(C)S[C@@H]2[C@H](NC(=O)[C@H](N)c3ccc(O)cc3)C(=O)N2[C@H]1C(=O)O`: the result in the data set with Staphylococcus aureus was inactive.
For `CC1(C)S[C@@H]2[C@H](NC(=O)Cc3ccccc3)C(=O)N2[C@H]1C(=O)O`, the result in the data set with Staphylococcus aureus was inactive.
With `C=CCN1C(=O)/C(=C/c2ccc(-c3cc(N)cc(C(=O)O)c3)o2)SC1=S`, the MIC (in data set [1]; with Escherichia coli [2]) was not below 100 µg/mL throughout. Further, the inhibition at 10 µM in the data set on Escherichia coli [3] came to 71%. For the same molecule, the Activity result in the data set with CHO is on record as “>= 100 ug ml-1”.
As to `C=CCN1C(=O)/C(=C/c2ccc(-c3cccc(C(F)(F)F)c3)o2)SC1=S`, the MIC (in data set [1]; in the data set with Escherichia coli [2]) was not below 100 µg/mL each time. For the same molecule, the Activity entry in the data set with CHO is reported as “>= 100 ug ml-1”.
Regarding `C=CCN1C(=O)/C(=C/c2ccc(-c3ccc(C(=O)OC)cc3)o2)SC1=S`, the MIC (in data set [1]; with Escherichia coli [2]) was not below 100 µg/mL in each case. In the data set on Escherichia coli [3], 10 µM produced 10% inhibition. Also, the Activity entry with CHO is given as “>= 100 ug ml-1”.
`Cc1onc(-c2ccccc2)c1C(=O)N[C@@H]1C(=O)N2[C@@H]1SC(C)(C)[C@@H]2C(=O)O`: the outcome in the data set with Staphylococcus aureus was inactive.
For the molecule `C=CCN1C(=O)/C(=C/c2ccc(-c3ccc(OP(=O)(O)O)cc3)o2)SC1=S`, the MIC (in data set [1]; against Escherichia coli [2]) was not below 100 µg/mL in each case. In the data set with CHO, this molecule returned an Activity of 50 µg/mL.
For `O=C(O)c1cccc(-c2ccc(C=C3C(=O)c4ccccc4C3=O)o2)c1`, the MIC (in data set [1]; in the data set on Escherichia coli [2]) was 50 µg/mL (≈ 145 µM) throughout. In the data set with Escherichia coli [3], this molecule gave an inhibition at 10 µM of 72%. Further, in the data set on CHO, the Activity was 50 µg/mL.
